Bioassay records deposited in PubChem by several laboratories.
In the library only some 1.6% were active in any assay of this set; here they are far more common.
ABHD5 PLIN5 PPI = ABHD5-PLIN5 interaction inhibitors, primary screen, cell lysate, split luciferase complementation, luminescence; Perilipin-5 (Homo sapiens) + 1-acylglycerol-3-phosphate O-acyltransferase ABHD5 (Homo …; Split G. princeps luciferase complementation, 4 h; inhibition, % at 4 µM; 360,000 compounds, 0.78% hits;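 active means inhibition above the mean inhibition across every tested compound plus 3 SD, cut at about 22% in these data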;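 further: 0% = DMSO only wells and the 100% control is not disclosed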
TLR4 MyD88 comp = inhibitors of TLR4-MyD88 association in cells, primary screen, cell-based, HeLa CL3-4, BLA complementation, FRET ratio | HeLa CL3-4 TLR4/MyD88 BLA complementation | Toll-like receptor 4 (Homo sapiens) + Myeloid differentiation primary response protein … | 200,000 compounds, 0.18% hits | inhibition, % at 8.4 µM; in the data active means inhibition above about 25%;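 further: 0% = vehicle and 100% = reference inhibitor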
Beta2AR agonist = beta2AR agonists driving receptor internalization, primary screen, cell-based, FAP fluorogen, flow cytometry; 340,000 compounds, 0.43% hits; response, % (no concentration beside the values); Beta-2 adrenergic receptor (Homo sapiens), P07550; Am2.2-beta2AR cells;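 active means response above a set limit, near 3 SD of response in nonfluorescent compounds, cut at about 42% in these data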
Target sequence (P07550 whole entry, looked up): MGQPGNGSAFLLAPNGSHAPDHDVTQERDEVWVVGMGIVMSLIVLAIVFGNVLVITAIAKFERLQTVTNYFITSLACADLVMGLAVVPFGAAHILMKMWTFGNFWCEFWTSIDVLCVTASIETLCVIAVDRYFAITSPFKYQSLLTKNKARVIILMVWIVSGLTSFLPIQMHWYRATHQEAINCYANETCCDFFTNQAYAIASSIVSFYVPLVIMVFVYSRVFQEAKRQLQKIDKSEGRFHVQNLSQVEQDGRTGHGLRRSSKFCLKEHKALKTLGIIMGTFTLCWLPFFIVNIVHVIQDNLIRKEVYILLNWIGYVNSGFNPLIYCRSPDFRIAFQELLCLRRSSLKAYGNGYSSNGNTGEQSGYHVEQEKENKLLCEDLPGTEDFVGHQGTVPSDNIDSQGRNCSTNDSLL
Dynein transport = inhibitors of GR-EGFP nuclear translocation, primary screen, dynein cargo transport inhibitor project, imaging, high-content, 3617.4 mouse cells. test concentration mostly 20 µM; stimulated with dexamethasone, 1 µM; active compounds read low. z-score, hits read low. 220,000 compounds, 0.47% hits. AID 1381, 2008;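 active means plate z-score of nuclear minus cytoplasmic receptor signal below a set negative limit, without overly bright fluorescence or cell loss, cut at about -3.5 in these data, passing the limit was not always enough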;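 further: z-score of nuclear minus cytoplasmic ring GR-EGFP intensity difference per well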
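Buffer or medium – tet-free medium with charcoal-stripped serum · Signal – automated 10x imaging of fixed Hoechst-stained cells · Also added – dexamethasone agonist, 1.0 µM final, for 30 min · Incubation – induction 48 h, compound 1 h, agonist 30 min · Read-out – GR-EGFP nuclear translocation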
NOD2-RIPK2 inh = NOD2-RIPK2 binding disruptors in cells, primary screen, fluorescence, CHO cells, BLA complementation. Receptor-interacting serine/threonine-protein kinase 2 (Homo sapiens), O43353. CCF4 ratio. inhibition, % at 4.98 µM. 360,000 compounds, 0.38% hits. AID 624267, 2012; in the data active means inhibition above about 21%;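 further: 0% = vehicle only and 100% = reference blocker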
TLR9-MyD88 block = inhibitors of TLR9-MyD88 association in cells, primary screen, cell-based, CHO, BLA complementation, fluorescence. AID 504734, 2011. CCF4 FRET ratio. inhibition, % at 4.98 µM. Toll-like receptor 9 (Homo sapiens) + Myeloid differentiation primary response protein …. 340,000 compounds, 0.21% hits;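 active means inhibition above the mean over all tested compounds plus 3 SD, cut at about 21% in these data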;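 further: 0% = DMSO only wells and 100% = clavulanate BLA inhibitor control wells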
B2AR ag CP1 = beta2AR agonists via receptor internalization, confirmation, cell-based, FAP fluorogen, flow cytometry, single point, cherry pick 1; shares compounds with Beta2AR agonist; Am2.2-beta2AR cells, FAP surface receptor; active compounds read low; percent response (surface receptor), % at 10 µM; 1,100 compounds, 25% hits; AID 540358, 2011;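 active means surface receptor percent response at or below 58%, roughly 3 SD from nonfluorescent compounds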
FAP fluor counter = counter-screen for beta-2AR agonists: fluorescence in Am2.2 cells; shares compounds with Beta2AR agonist; FAP fluorogen flow cytometry, fluorescence counterscreen; active compounds read low; calls only at 10 µM; 1,100 tested, under 10 active;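 active means percent response below a set limit in fluorescence channel 1 and below 50% in channel 8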
Numbers without * were called inactive; i = inactive; . = no result shown.

SMILES	ABHD5 PLIN5 PPI	TLR4 MyD88 comp	Beta2AR agonist	Dynein transport	NOD2-RIPK2 inh	TLR9-MyD88 block	B2AR ag CP1	FAP fluor counter
O=C1/C(=C\c2cccnc2)CCc2ccccc21	14.1	10.9	-4.1	-2.28	-5.7	1.6	.	.
CC(Sc1nc(-c2ccccc2)cc(C(F)(F)F)n1)C(=O)N1CCCCC1 (configuration not stated)	9.4	8.3	99.0*	0.541	7.9	7.5	10.5*	i
COc1cc(C(=O)N(Cc2ccccc2)c2cccc(C)c2)ccc1OCC(=O)N1CCOCC1	-4.9	.	.	.	-6.7	-6.0	.	.
Cc1cc(Cl)c2oc(C(=O)N3CCN(c4ccncc4)CC3)c(C)c2c1	15.8	.	64.8*	.	20.2	3.2	64.9	i
CC(OC(=O)c1ccc2ccccc2c1)C(=O)N(C)Cc1ccccc1 (configuration not stated)	4.9	.	3.5	.	-5.1	-2.7	.	.
O=C(CC(Nc1cccc(Cl)c1Cl)C(=O)OCC(=O)c1cccs1)c1ccccc1 (configuration not stated)	13.6	6.1	2.5	0.068	-2.2	-1.7	.	.
N#CC1=C(N)OC2=C(CCc3ccccc32)C1c1ccccc1 (configuration not stated)	-5.5	-7.5	42.8*	0.308	-9.4	-2.8	28.4*	i
CCc1ccc(OCC(=O)O/N=C(\N)c2ccncc2)c(Br)c1	-4.4	.	-6.9	.	-8.4	-2.5	.	.
COc1ccc(C(=O)NCc2ccc3c(c2)OCO3)cc1S(=O)(=O)N1CCCC1	-9.4	.	-0.3	.	-12.2	-11.1	.	.
CC(NCCC(c1ccccc1)c1ccccc1)c1ccccc1 (configuration not stated)	0.7	8.1	25.1	-0.401	-6.8	-4.8	84.0	i
O=C1/C(=C/c2ccccc2)CCCc2ccccc21	-5.1	0.9	3.2	-0.429	-3.4	9.4	.	.
COc1cccc2c1oc1c(SCc3nc4ccccc4[nH]3)nc(C)nc12	9.5	.	-16.3	.	-0.9	-4.9	.	.
Cc1ccc(-c2noc(CCC(=O)NCCCN3CCN(c4ccc(F)cc4)CC3)n2)cc1	9.7	7.1	5.7	0.278	-8.6	5.8	.	.
Cc1ccc(NC(=O)NC2CC(=O)N(c3ccc4c(c3)OCCO4)C2)cc1F (configuration not stated)	2.8	.	-10.7	.	-8.9	8.8	.	.
Cc1ccc(OCc2nnc(SCc3nc4ccccc4[nH]3)n2Cc2ccco2)cc1	1.2	-5.0	103.8*	0.122	5.5	-6.1	20.4*	i
Cc1nn(Cc2ccccc2)c(N)c1-c1ccccc1	-2.0	-9.5	49.7*	-0.771	-4.8	1.2	101.4	i
Cc1nn(-c2ccc(Cl)cc2)c(Cl)c1/C=C(\C#N)C(N)=O	5.4	-8.0	5.3	-0.703	1.0	2.1	.	.
CCCCC(=O)Nc1ccc(C(=O)N(CC)c2ccccc2C)cc1	-0.7	3.7	62.7*	1.3	-7.9	1.4	73.5	i
CN(Cc1ccccc1)S(=O)(=O)c1ccc(Cl)c(C(=O)OCC(=O)NC2CCS(=O)(=O)C2)c1 (configuration not stated)	-3.0	.	4.2	.	-2.8	-6.3	.	.
Cc1oc(CC(C)C)cc1C(=O)Nc1cccc2ccccc12	-11.6	-2.0	42.7*	-0.102	-3.6	-5.0	98.9	i
O[C@@H](CNC[C@H](O)c1ccccc1)c1ccccc1	4.7	20.1	-10.2	-0.584	-1.7	-4.5	111.5	i
Nc1ccc(N(CCO)CCO)cc1	-14.7	-3.1	0.6	-0.266	-1.0	-1.0	.	.
Cc1ccc(OCc2cc(C(=O)N(C)Cc3cnn(-c4ccccc4C)c3)no2)cn1	8.8	.	100.1*	.	-10.4	0.0	19.4*	i
c1ccc(CNc2nc(-c3cccnc3)nc3ccccc23)cc1	5.6	.	-10.9	.	-4.7	8.3	173.8	i
CC1(C(=O)NS(=O)(=O)c2cccc(F)c2)CCN1C(=O)Cc1cccc2ccccc12 (configuration not stated)	0.8	.	.	.	-16.6	.	.	.
SMILES	ABHD5 PLIN5 PPI	TLR4 MyD88 comp	Beta2AR agonist	Dynein transport	NOD2-RIPK2 inh	TLR9-MyD88 block	B2AR ag CP1	FAP fluor counter
COc1ccc(NC(=O)C(C)(C)Oc2ccc(Cl)cc2)cn1	-0.3	.	-6.3	.	0.2	-8.4	.	.
COc1ccc(S(=O)(=O)N2CCCCCC2)cc1C(=O)N(C)Cc1ccc(OC)c(OC)c1OC	4.8	.	50.8*	.	-5.4	1.0	108.4	i
C[C@H](NC(=O)c1ncn2c1C(=O)NC[C@H]2C)C(=O)OC(C)(C)C	2.3	.	.	.	-9.2	9.0	.	.
C[C@H]1CNC(=O)c2c(C(=O)N[C@@H](Cc3c[nH]c4ccccc34)C(=O)OC(C)(C)C)ncn21	4.2	.	.	.	-16.2	1.7	.	.
N#Cc1c2ccc(OCC(N)=O)cc2n2ccccc12	-1.4	18.1	-4.5	-0.433	7.3	12.7	.	.
O=C(OCc1cccc(C(F)(F)F)c1)c1cc(S(=O)(=O)N2CCOCC2)ccc1F	11.2	.	56.5*	.	17.8	10.2	102.9	i
CCOc1cccc2sc(N(CCCN(C)C)C(=O)c3ccc(S(=O)(=O)N4CCc5ccccc5C4)cc3)nc12	18.6	.	15.0	.	11.6	4.4	.	.
CN(C(=O)CSc1nc(-c2ccc(C(C)(C)C)cc2)c(C#N)c(=O)[nH]1)C1CCCCC1	-0.2	.	14.8	.	12.2	-0.6	104.9	i
O=C1ON=C(c2ccccc2)/C1=C/c1cccnc1	-8.1	2.1	-2.9	-0.00838	1.6	-0.8	100.0	i
COc1ccc(C(=O)NCC(=O)OCC(=O)Nc2cc(OC)ccc2OC)cc1	-6.6	11.7	64.5*	-0.697	2.1	-3.8	102.5	i
O=C(CS(=O)c1ccccc1[N+](=O)[O-])Oc1ccc(Br)cc1 (configuration not stated)	2.6	-4.6	1.4	-0.146	0.3	-2.8	.	.
COc1ccc(S(=O)(=O)N2CCN(CC(=O)NC(Cc3ccccc3)C(C)=O)CC2)cc1 (configuration not stated)	-1.6	.	-6.9	.	-4.2	-13.5	.	.
Oc1ccc(Cl)cc1C1=Nc2ccccc2N=C(c2ccco2)C1	0.4	14.4	-8.3	-0.901	-2.2	-6.9	.	.
COc1ccc(-c2cc(=O)[nH][nH]2)cc1	-34.7	-7.4	8.3	1.09	2.4	4.8	.	.
